Bioassay records deposited in PubChem by Johns Hopkins Ion Channel Center.
Rows were chosen to be rich in hits. Some 2.3% of all compounds tested hit in one or more screens of this group.
TRPC6 act – mouse TRPC6 channel activators, primary screen, cell-based, HEK293, membrane potential dye. HEK293-TRPC6 membrane potential dye fluorescence; active compounds read high. Short transient receptor potential channel 6 (Mus musculus), Q61143. B-score at 10 µM. 310,000 compounds, 0.13% hits. AID 2550, 2010;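 active means B-score of the integrated fluorescence ratio above library mean plus 3 SD, and starting fluorescence ratio within library mean plus 5 SD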;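 further: higher score means more depolarization so channel activation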
TRPC4 agonist – activators of mouse TRPC4 channel, primary screen, Fluo4 calcium, HEK293 TRPC4beta/mu-opioid cells. Short transient receptor potential channel 4 (Mus musculus), Q9QUQ5. Fluo4 calcium fluorescence; active compounds read high. B-score at 10 µM. 310,000 compounds, 0.49% hits. AID 2237, 2010;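 active means B-score above 5 SD of library B-scores, and initial fluorescence ratio not above library mean plus 5 SD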;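 further: positive B-score marks a calcium rise read as TRPC4 activation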
Target sequence (Q9QUQ5 whole entry, looked up): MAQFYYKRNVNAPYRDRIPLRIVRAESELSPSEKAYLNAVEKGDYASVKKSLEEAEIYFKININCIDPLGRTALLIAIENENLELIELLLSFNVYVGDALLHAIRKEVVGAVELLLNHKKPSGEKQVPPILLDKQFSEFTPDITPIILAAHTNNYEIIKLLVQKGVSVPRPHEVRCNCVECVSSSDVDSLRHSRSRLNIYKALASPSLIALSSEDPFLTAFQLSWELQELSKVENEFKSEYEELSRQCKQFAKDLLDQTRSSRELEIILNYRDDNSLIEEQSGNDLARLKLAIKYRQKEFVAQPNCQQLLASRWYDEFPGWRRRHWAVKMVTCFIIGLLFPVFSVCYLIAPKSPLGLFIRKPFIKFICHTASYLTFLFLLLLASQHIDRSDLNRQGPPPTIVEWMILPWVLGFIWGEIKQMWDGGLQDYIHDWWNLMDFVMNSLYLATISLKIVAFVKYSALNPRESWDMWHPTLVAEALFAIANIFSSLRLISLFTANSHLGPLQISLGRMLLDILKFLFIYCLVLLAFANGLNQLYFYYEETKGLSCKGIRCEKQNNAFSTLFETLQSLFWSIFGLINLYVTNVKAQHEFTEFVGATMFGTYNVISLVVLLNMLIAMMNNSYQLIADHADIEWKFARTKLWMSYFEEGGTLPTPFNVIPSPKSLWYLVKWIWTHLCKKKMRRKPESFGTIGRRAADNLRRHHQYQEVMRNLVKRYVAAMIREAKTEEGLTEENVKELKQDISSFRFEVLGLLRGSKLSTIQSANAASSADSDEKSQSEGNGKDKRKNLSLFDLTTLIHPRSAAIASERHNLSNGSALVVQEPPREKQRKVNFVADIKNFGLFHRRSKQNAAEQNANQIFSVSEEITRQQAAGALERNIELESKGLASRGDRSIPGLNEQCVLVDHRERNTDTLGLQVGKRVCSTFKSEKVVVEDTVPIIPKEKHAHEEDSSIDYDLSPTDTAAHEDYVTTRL
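Assay system: HEK293 stable line with TRPC4beta plus mu-opioid receptor. Times: dye 45 min RT, read 110 s. Measured by: kinetic Fluo4 calcium fluorescence. Measure: B score of integrated ratio. Controls: assay buffer as low control, maximal DAMGO as high control.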
TRPC6 inhibitor – mouse TRPC6 channel inhibitors, primary screen, cell-based, HEK293, membrane potential dye. Short transient receptor potential channel 6 (Mus musculus), Q61143. B-score at 10 µM. AID 2553, 2010. 310,000 compounds, 1.1% hits. ACh-evoked depolarization; active compounds read low;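 active means B-score under library mean minus 3 SD, initial fluorescence not abnormally high, positive integrated signal ratio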;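 further: B-score derived from integrated fluorescence ratio over the kinetic read; more negative B-score means stronger inhibition of depolarization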
TRPC4 block – inhibitors of mouse TRPC4 channel, primary screen, Fluo4 calcium, HEK293 TRPC4beta/mu-opioid cells | Short transient receptor potential channel 4 (Mus musculus), Q9QUQ5 | DAMGO-evoked Fluo4 calcium flux; active compounds read low | B-score at 10 µM | 300,000 compounds, 0.39% hits | AID 2247, 2010;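 active means B-score over 3 SD under the library average, no early fluorescence shift, positive overall ratio signal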
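Assay system: Stable TRPC4beta/mu-opioid receptor HEK293 cells | Reagent: DAMGO in two steps, submaximal then maximal | Compound dosing: Single concentration per test compound | Signal: Fluo4 Ca2+ flux fluorescence | Evaluation: Per-well B score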
TRPC4 PAM – positive allosteric modulators of TRPC4, primary screen, cell-based, mouse TRPC4beta, HEK293 mu-opioid, Fluo-4 calcium; Short transient receptor potential channel 4 (Mus musculus), Q9QUQ5; DAMGO EC20, Fluo-4 Ca2+ flux; active compounds read high; B-score at 10 µM; 310,000 compounds, 0.42% hits; AID 2227, 2009;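 active means B-score of calcium response area above 5 SD of library B-scores, with initial fluorescence ratio within 5 SD of library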
TRPC4 spec 2 – second selectivity test of TRPC6 inhibitors: effect on mouse TRPC4 | shares compounds with TRPC6 inhibitor | HEK293 TRPC4/MOR, membrane potential dye fluorescence; channel activated by saturating DAMGO dose | inhibition, % at 10 µM | 920 compounds, 42% hits | AID 2776;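 active means compounds whose fluorescence signal differed from control wells by over 3 SD, either direction, in both duplicate plates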
TRPC4 spec – mouse TRPC4 modulation by TRPC6 hits, confirmation, selectivity assay for TRPC6 inhibitor project, cell-based, HEK293 TRPC4/mu-opioid, membrane potential dye; shares compounds with TRPC6 inhibitor; membrane potential fluorescence; activity change, negative = inhibition, % at 10 µM; 920 compounds, 61% hits; AID 2777, 2010;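 active means rise or fall in signal beyond 3 SD of buffer-only wells in both replicate plates, either sign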;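 further: integrated kinetic ratio of fluorescence range over baseline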
HEK293 MPD ctr 2-1 – nonspecific membrane potential effects, parental HEK293, confirmation, counter-screen for TRPC6 inhibitor project, cell-based, second counter screen. shares compounds with TRPC6 inhibitor. parental HEK293 membrane potential dye fluorescence; maximal acetylcholine challenge after compound addition. signal change vs control, % at 10 µM. 920 compounds, 31% hits. AID 2779, 2010;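 active means membrane potential signal moving either way by over 3 SD of the maximum-effect control, in both duplicate plates, meaning non-specific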
HEK293 MPD ctr-1 – membrane potential modulation in parental HEK293, confirmation, counter-screen for TRPC6 inhibitor project, cell-based. shares compounds with TRPC6 inhibitor. parental HEK293 membrane potential dye fluorescence. membrane potential signal change, % at 10 µM. 920 compounds, 60% hits;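 active means membrane potential signal shifting up or down by more than 3 SD of buffer-only wells, on both duplicate plates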
HEK293 MPD ctr-2 – parental HEK293 membrane potential modulation, confirmation, counter-screen for TRPC6 modulator project, cell-based. membrane potential dye fluorescence. shares compounds with TRPC6 inhibitor. 2,400 compounds, 51% hits. membrane potential signal change, % at 10 µM;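 active means membrane potential signal moves up or down beyond 5 SD from buffer-only wells, on both duplicate plates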
HEK293 MPD ctr 2-2 – parental HEK293 nonspecific activity of TRPC6 modulators, second screen; shares compounds with TRPC6 inhibitor; 2,400 compounds, 14% hits; inhibition, % at 10 µM; AID 488926; membrane potential dye fluorescence; after compound, maximal acetylcholine stimulation;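 active means membrane potential signal drops by more than 5 SD from the mean control signal, in both duplicate plates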
TRPC4/MOR mod – TRPC4 modulation by TRPC6 hit compounds, confirmation, selectivity assay for TRPC6 modulator project, cell-based, HEK293 TRPC4/mu-opioid, membrane potential dye, mouse. 2,400 compounds, 69% hits. membrane potential fluorescence. shares compounds with TRPC6 inhibitor. percent change from control (negative = decrease, positive = increase), % at 10 µM;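 active means membrane potential signal moved up or down beyond 5 SD of buffer control wells, in both duplicate plates, actives on both sides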
TRPC4/MOR inh 2 – second selectivity test of TRPC6 modulators against mouse TRPC4 | HEK293 TRPC4/mu-opioid, membrane potential dye fluorescence; stimulated with maximal-effect DAMGO | inhibition, % at 10 µM | shares compounds with TRPC6 inhibitor | 2,400 compounds, 55% hits | AID 488928;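 active means drop in membrane potential signal beyond 5 SD of the control wells in both duplicate plates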;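 further: TRPC4 counter screen for TRPC6 hits run under conditions tuned for TRPC6 not TRPC4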
TRPC6 block conf – mouse TRPC6 channel inhibitors, confirmation, HEK293 cells, membrane potential dye, duplicate | shares compounds with TRPC6 inhibitor | ACh-evoked depolarization | inhibition, % at 10 µM | 3,300 compounds, 43% hits | AID 488960, 2010;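 active means fluorescence ratio falls more than 5 SD below the full-stimulation control mean, in both duplicate runs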;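 further: integrated fluorescence ratio of peak minus minimum over baseline after agonist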
TRPC6 act conf – mouse TRPC6 channel activators, confirmation, HEK293 cells, membrane potential dye, duplicate. 2,800 compounds, 11% hits. AID 488961, 2010. HEK293-TRPC6 membrane potential dye fluorescence, FDSS. shares compounds with TRPC6 inhibitor. activation, % at 10 µM;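 active means ratio signal rise beyond 5 SD above unstimulated control wells' mean, seen in both duplicate runs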
Of the large screens only hits and unclear results are named; the others gave an inactive call (follow-up assays come after a bar, where shown).

NC(=O)CC(NC(=O)Cc1ccc(Cl)cc1)c1ccc(NCCOc2ccccc2)c([N+](=O)[O-])c1 (stereo not given)	none
CCOC(=O)C1CCN(C(=O)C(C)c2ccc([N+](=O)[O-])cc2)CC1 (stereo not given)	TRPC6 inhibitor -5 | HEK293 MPD ctr-2 inactive | HEK293 MPD ctr 2-2 inactive | TRPC4/MOR mod 12% | TRPC4/MOR inh 2 inactive | TRPC6 block conf inactive
C[n+]1ccccc1COc1ccc(C(C)(C)C)cc1	TRPC6 inhibitor -5.1 | HEK293 MPD ctr-2 inactive | HEK293 MPD ctr 2-2 inactive | TRPC4/MOR mod inactive | TRPC4/MOR inh 2 inactive | TRPC6 block conf inactive | TRPC6 act conf inactive
C/C(=N\Nc1nc2ccccc2[nH]1)c1ccc(C)o1	TRPC6 inhibitor -6.04 | HEK293 MPD ctr-2 -139.5% | HEK293 MPD ctr 2-2 59.5% | TRPC4/MOR mod -26.5% | TRPC4/MOR inh 2 79.5% | TRPC6 block conf 75.5% | TRPC6 act conf inactive
COc1cc(NC(=O)CSCC(=O)Nc2cccc(C(F)(F)F)c2)c(Cl)cc1Cl	TRPC6 inhibitor -7.3 | TRPC4 spec 2 inactive | TRPC4 spec inactive | HEK293 MPD ctr 2-1 inactive | HEK293 MPD ctr-1 inactive | TRPC6 block conf inactive | TRPC6 act conf inactive
Cc1cccc2c(N)c3c(nc12)N(C)CC3	TRPC6 inhibitor -5.5 | HEK293 MPD ctr-2 -154% | HEK293 MPD ctr 2-2 91% | TRPC4/MOR mod -36% | TRPC4/MOR inh 2 81% | TRPC6 block conf 78% | TRPC6 act conf inactive
Cc1ccc(-n2cc(CN3CCN(Cc4nccn4C)CC3)c(-c3ccc(F)cc3)n2)cc1	none
COc1ccc(C(=O)CN2CCN(c3cc(C)nc4ccccc34)CC2)cc1	none
OC(CNCC1CCCO1)Cn1c2ccccc2c2ccccc21 (stereo not given)	TRPC6 inhibitor -6.5 | HEK293 MPD ctr-2 312% | HEK293 MPD ctr 2-2 73% | TRPC4/MOR mod 36% | TRPC4/MOR inh 2 65% | TRPC6 block conf 84%
Cc1ccc(SCC(=O)NC(=O)Nc2ccc3c(c2)OCCO3)cc1C	none
CCN(CC)CCSc1nc2ccccc2c(=S)n1-c1ccccc1	TRPC6 inhibitor -7.32 | TRPC4 spec 2 33.0% | TRPC4 spec 3.5% | HEK293 MPD ctr 2-1 237.5% | HEK293 MPD ctr-1 7.1% | TRPC6 block conf inactive | TRPC6 act conf inactive
CCCC[n+]1ccc(-c2nc3ccc([N+](=O)[O-])cc3[nH]2)cc1	TRPC6 inhibitor -6.8 | TRPC4 spec 2 56% | TRPC4 spec -17% | HEK293 MPD ctr 2-1 -90% | HEK293 MPD ctr-1 -262% | TRPC6 block conf 73% | TRPC6 act conf inactive
Cc1ccc(-n2c(SCC(N)=O)nnc2-c2cccnc2)c(C)c1	none
CCOC(=O)C1=C(c2ccccc2)N(C)C(=O)NC1c1ccc(O)c(OC)c1 (stereo not given)	TRPC6 inhibitor -9.2 | TRPC4 spec 2 inactive | TRPC4 spec 0.0% | HEK293 MPD ctr 2-1 inactive | HEK293 MPD ctr-1 0.0% | TRPC6 block conf inactive | TRPC6 act conf inactive
COc1ccc(Cn2c(-c3ccc(Br)cc3)c[n+]3ccccc23)cc1	TRPC6 inhibitor -13 | HEK293 MPD ctr-2 -269% | HEK293 MPD ctr 2-2 inactive | TRPC4/MOR mod -47% | TRPC4/MOR inh 2 48% | TRPC6 block conf 60% | TRPC6 act conf inactive
Cc1ccc(Nc2nc(NCCO)c3ccccc3n2)cc1C	TRPC6 inhibitor -6.5 | HEK293 MPD ctr-2 inactive | HEK293 MPD ctr 2-2 77% | TRPC4/MOR mod -16% | TRPC4/MOR inh 2 86% | TRPC6 block conf 79% | TRPC6 act conf inactive
COc1ccc(C(=O)NCCS(=O)(=O)N2CCc3ccccc3C2)cc1	none
Fc1ccc(N2CCN(C3=Nc4cccc5cccc3c45)CC2)cc1	TRPC6 inhibitor -8.78 | HEK293 MPD ctr-2 -80.5% | HEK293 MPD ctr 2-2 inactive | TRPC4/MOR mod -38.5% | TRPC4/MOR inh 2 73.5% | TRPC6 block conf 68.0% | TRPC6 act conf inactive
O=C(CNS(=O)(=O)c1ccc(Br)cc1)Nc1ccc2c(c1)OCCO2	none
COc1ccccc1CNC1CCCc2ccccc21 (stereo not given)	TRPC6 inhibitor -7.4 | TRPC4 spec 2 inactive | TRPC4 spec 20% | HEK293 MPD ctr 2-1 inactive | HEK293 MPD ctr-1 9.1% | TRPC6 block conf 65%
CCn1c2ccccc2c2cc(/C=N/NC(=O)c3ccc(O)cc3)ccc21	none
O=C1C2CCCN2C(c2cccs2)N1c1ccc(F)cc1 (stereo not given)	none
COc1ccc(CCNC(=O)Cn2nnc(C(=O)Nc3cccc(C)c3C)c2N)cc1OC	none
